Assay results taken from ChEMBL document CHEMBL1124000, “N-acylphenylalanines and related compounds. A new class of oral hypoglycemic agents” (1988).
Where a SMILES comes first, the peptide text is derived from it.

How the values were obtained:
Mus musculus [1] = experiment: Hypoglycemic activity was determined as decrease in blood glucose at a dose 250 mg/kg in fasting mice after peroral administration.; assay type: functional; conditions: route oral
How it was run: (§1)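 Male ICR-CD1 mice, 5 weeks old, fasted 18 h, groups of five. Given orally as a suspension in 0.5% (carboxymethyl)cellulose-0.14 M NaCl, 1 mL/kg; vehicle-treated control group run in parallel. Doses 500, 250, 100, 50, 25 and 10 mg/kg. Blood drawn from carotid 1 h after dosing; glucose measured enzymatically by glucose-oxidase-peroxidase; Student's t test (p < 0.05).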

Mus musculus [2] = experiment: Hypoglycemic activity at the lowest dose that causing 20% blood glucose decrease (fasting mice, po); assay type: functional; how it was run: as §1

Compound | Decrease (Mus musculus [1]) | Dose (Mus musculus [2])
Cc1ccccc1C(=O)N[C@@H](Cc1ccccc1)C(=O)O | <20% | –
O=C(N[C@@H](Cc1ccccc1)C(=O)O)c1cccc2ccccc12 | <20% | –
O=C(N[C@@H](Cc1ccccc1)C(=O)O)c1cccnc1 | <20% | –
CC(=O)N1CCC[C@H]1C(=O)N[C@@H](Cc1ccccc1)C(=O)O (Ac-Pro-Phe-OH) | <20% | –
O=C(N[C@H](Cc1ccccc1)C(=O)O)c1ccccc1 | <20% | –
O=C(N[C@@H](Cc1ccccc1)C(=O)O)c1ccncc1 | <20% | –
O=C(N[C@@H](Cc1ccccc1)C(=O)O)c1ccc2ccccc2c1 | – | 250 mg/kg
COc1ccc(C(=O)N[C@@H](Cc2ccccc2)C(=O)O)cc1 | – | 100 mg/kg
O=C(N[C@@H](Cc1ccccc1)C(=O)O)c1ccc2c(c1)CCC2 | – | 250 mg/kg
O=C(N[C@@H](Cc1ccccc1)C(=O)O)c1ccc2ncccc2c1 | <20% | –
CCOc1ccc(C(=O)N[C@@H](Cc2ccccc2)C(=O)O)cc1 | – | 100 mg/kg
Cc1cccc(C(=O)N[C@@H](Cc2ccccc2)C(=O)O)c1 | <20% | –
CCCCNC(=O)NS(=O)(=O)c1ccc(C)cc1 [TOLBUTAMIDE] | – | 25 mg/kg
O=C(N[C@@H](Cc1ccccc1)C(=O)O)C1CCCCC1 | – | 100 mg/kg
O=C(O)[C@H](Cc1ccccc1)NCc1ccccc1 | <20% | –
O=C(N[C@@H](Cc1ccccc1)C(=O)O)c1ccccc1 | – | 150 mg/kg

Compound | Decrease (Mus musculus [1]) | Dose (Mus musculus [2])
O=C(O)[C@H](Cc1ccccc1)NC(=O)[C@@H]1CCCN1C(=O)c1ccccc1 | <20% | –
Cc1ccc(C(=O)N[C@@H](Cc2ccccc2)C(=O)O)cc1 | – | 100 mg/kg
O=C(N[C@@H](Cc1ccccc1)C(=O)O)C1CCCCCC1 | <20% | –
O=C(O)/C(=C/c1ccccc1)NC(=O)c1ccccc1 | <20% | –
O=C(O)[C@H](Cc1ccccc1)NC(=O)[C@H]1CCCN1C(=O)c1ccccc1 | <20% | –
O=C(N[C@@H](Cc1ccccc1)C(=O)O)c1cnc2ccccc2c1 | <20% | –
O=C(O)[C@@H]1Cc2ccccc2CN1C(=O)c1ccccc1 | <20% | –
O=C(N[C@@H](Cc1ccccc1)C(=O)O)c1ccc2ccccc2n1 | <20% | –
O=C(O)/C(=C\c1ccccc1)NC(=O)c1ccccc1 | <20% | –
O=C(O)[C@H]1Cc2ccccc2CN1C(=O)c1ccccc1 | <20% | –
O=C(N[C@@H](Cc1ccccc1)C(=O)O)c1cc2ccccc2o1 | – | 100 mg/kg
O=C(N[C@H](Cc1ccccc1)C(=O)O)C1CCCC1 | <20% | –
O=C(N[C@@H](Cc1ccccc1)C(=O)O)c1ccc2c(c1)OCO2 | – | 100 mg/kg
O=C(N[C@@H](Cc1ccccc1)C(=O)O)C1CC=CCC1 (some centres not stated) | – | 100 mg/kg
O=C(NC(Cc1ccccc1)C(=O)O)c1ccccc1 (configuration not stated) | – | 500 mg/kg
O=C(N[C@@H](Cc1ccccc1)C(=O)O)C1CCCC1 | – | 50 mg/kg
